Assay outcomes: PubChem, Sanford-Burnham Center for Chemical Genomics
MPTP block: permeability transition pore inhibition; isolated mouse mitochondria, Ca2+ swelling absorbance, 30 min; inhibition, % at 10 µM; 360,000 compounds, 1.4% hits; AID 602449;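 active means inhibition of 50% or more, scaled per plate between neutral and stimulator controls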
SENP1 FRET inh: SENP1 (human) catalytic domain inhibition. Q9P0U3. 360,000 compounds, 0.21% hits. inhibition, % at 10 µM. recombinant SENP1 catalytic domain, CyPet-SUMO1-YPet FRET cleavage;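 active means inhibition at least 30% at 10 µM, raw YFP signal under a set limit, fluorescence ratio 0.5 to 1.5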
Target sequence (Q9P0U3 419-644 limits assumed): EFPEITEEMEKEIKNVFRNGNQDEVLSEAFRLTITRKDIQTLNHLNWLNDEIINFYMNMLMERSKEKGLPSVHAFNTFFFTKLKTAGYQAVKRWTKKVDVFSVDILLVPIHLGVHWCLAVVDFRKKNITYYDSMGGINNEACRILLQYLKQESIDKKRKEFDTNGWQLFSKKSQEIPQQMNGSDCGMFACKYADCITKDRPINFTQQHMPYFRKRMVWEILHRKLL
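Assay system: hSENP1 catalytic domain, recombinant. Amount: SENP1 enzyme, 20 pM final. Schedule: 50 min reaction, RT, dark. Technique: FRET, CFP and YFP emission. Control set: no-enzyme wells low, DMSO-plus-enzyme wells high control.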
EBI2 block: antagonists of human EBI2 receptor. inhibition, % at 5 µM. 360,000 compounds, 0.81% hits. P32249. EBI2 beta-arrestin recruitment, luminescence, 7a,25-OHC stimulated; in the data active means inhibition above about 38%;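 further: enzyme fragment complementation signal reports receptor beta-arrestin coupling in cells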
Target sequence (P32249 whole entry, looked up, the tested form may be a part): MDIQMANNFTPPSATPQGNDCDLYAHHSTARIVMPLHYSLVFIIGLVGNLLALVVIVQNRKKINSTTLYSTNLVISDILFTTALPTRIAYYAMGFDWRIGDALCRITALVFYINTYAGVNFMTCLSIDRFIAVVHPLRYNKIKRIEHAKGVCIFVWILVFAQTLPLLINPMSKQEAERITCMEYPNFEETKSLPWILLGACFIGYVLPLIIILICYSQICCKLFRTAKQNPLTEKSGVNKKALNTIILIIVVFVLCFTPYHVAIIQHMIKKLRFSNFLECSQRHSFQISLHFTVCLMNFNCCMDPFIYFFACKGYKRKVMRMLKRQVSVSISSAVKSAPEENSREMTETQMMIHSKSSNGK
NR3A LBD binder: modulators (binders) of human NR3A ligand-binding domain. Tm shift relative to glycine control, % at 25 µM. NR3A LBD differential scanning fluorimetry, Tm shift; 0% = protein alone, 100% = glycine-bound protein. 340,000 compounds, 2.5% hits. AID 1259313;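 active means melting temperature shift of at least 10% of the positive control shift, at one fixed dose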
Rh123 counter: mitochondrial membrane potential, counter-screen. shares compounds with MPTP block. isolated mitochondria, Rhodamine 123 fluorescence. inhibition, % at 10 µM. 5,000 compounds, 78% hits. AID 624504; in the data active means inhibition above about 22%
MPTP abs DR: MPTP inhibition, dose response swelling confirmation; shares compounds with MPTP block; isolated mitochondria swelling, absorbance; IC50, µM; 780 compounds, 58% hits; AID 651561; in the data active means IC50 below about 20 µM
MPTP cs DR: MPTP inhibitor counter-screen activity, dose response. shares compounds with MPTP block. isolated mitochondria counterscreen, fluorescence read-out. IC50, µM. 780 compounds, 49% hits; in the data active means IC50 below about 80 µM
Of the large screens only hits and unclear results are named; the others gave an inactive call (follow-up assays come after a bar, where shown); ! = not active in a repeat. A selection: hits, their analogues and other compounds. The true share with any hit is near 4.4%.

O=C(Nc1ccc(N2CCOCC2)cc1)Nc1ccc(Cl)c(Cl)c1	MPTP block 93, NR3A LBD binder 33 | Rh123 counter 80
N#C/C(=N\Nc1ccc(S(=O)(=O)N2CCCCC2)cc1)C(N)=S	MPTP block 79 | Rh123 counter 79
COc1ccc(CCN(C)C2CCCN(C(=O)c3sccc3C)C2)cc1OC (centres undefined)	none
O=C(CCN1C(=O)/C(=C\c2ccccc2)SC1=S)NNC(=O)c1cccnc1	MPTP block 80 | Rh123 counter 70
CC1CCCN(C(=O)CCNS(=O)(=O)c2ccc3c(c2)oc(=O)n3C)C1 (centres undefined)	none
CN(C)c1cccc(C(=O)NNC(=O)/C=C/c2cccs2)c1	none
CN(C(=O)c1nn(C)c2c1CSc1ccccc1-2)c1ccccc1Cl	none
CCCCCCCCSc1nnc(CSc2nc3nc(C)cc(C)n3n2)o1	MPTP block 87 | Rh123 counter inactive | MPTP abs DR inactive | MPTP cs DR 50
O=C(COc1ccc(Cl)cc1)Nc1ccc(Cc2ccncc2)cc1	MPTP block 75 | Rh123 counter 72
Cc1sc(NC(=O)CN2CCCC2)nc1-c1ccc2c(c1)CCN2C(=O)c1cccc(F)c1	MPTP block 59 | Rh123 counter inactive | MPTP abs DR inactive | MPTP cs DR 35
Cc1ccc(C(=O)Nc2cccc(NC(=O)c3cccnc3)c2)cc1	none
CC/C(=N\Nc1ccnc2cc(Cl)ccc12)c1ccc(O)cc1	none
CCN(CC)CCN(C(=O)c1ccc(Br)s1)c1nc2cc3c(cc2s1)OCCO3	none
Cc1nn(C)c(Nc2ccc(Br)cc2)c1Br	MPTP block 89 | Rh123 counter 76
Cc1cc(OCC(=O)Nc2ccc(CN3CCCCC3)cc2)ccc1Cl	MPTP block 63 | Rh123 counter inactive | MPTP abs DR 11 | MPTP cs DR 26
COc1ccc(C2=Nc3ccccc3NC(=O)C2N(CCCn2ccnc2)C(=O)c2cccc(S(C)(=O)=O)c2)cc1 (centres undefined)	none (no result: NR3A LBD binder)
CN(C)S(=O)(=O)c1cccc(NC(=O)CN2C(=O)NC(Cc3c[nH]c4ccccc34)C2=O)c1 (centres undefined)	none
Cc1ccc(NC(=S)Nc2cccc3ccccc23)cc1F	MPTP block 64, NR3A LBD binder 16 | Rh123 counter 84
O=C(Nc1ccccc1O)C(c1ccccc1)c1ccccc1	MPTP block 83 | Rh123 counter 83
COc1ccc(Cc2nc3ccc(C(=O)NCc4cc(C)no4)cc3o2)cc1OC	none
O=C(Nc1ccc(Cl)cc1)C1=Cc2ccccc2OC1	MPTP block 89, NR3A LBD binder 20 | Rh123 counter 108
CCN(CC)c1nc(N)c([N+](=O)[O-])c(NCCO)n1	none
COc1ccccc1NS(=O)(=O)c1cccc(C(=O)NC2CCN(Cc3ccccc3)CC2)c1	MPTP block 80.5 (no result: NR3A LBD binder) | Rh123 counter 87.0
CCC(C)Sc1ccc(-c2nc3cc(C)ccn3c2NC2CCCCC2)cc1 (centres undefined)	MPTP block 56! | Rh123 counter 101
O=C(C(=O)c1cccnc1)c1cccnc1	none
COc1ccc(-c2csc(C(NC(C)=O)c3ccc(F)c(F)c3)n2)cn1 (centres undefined)	none (no result: NR3A LBD binder)
CCc1c(C)nc2ncnn2c1NCCc1ccc(Cl)cc1	MPTP block 90 | Rh123 counter 40
CN(C(=O)COC(=O)CCc1nc2ccccc2c(=O)[nH]1)C1CCS(=O)(=O)C1 (centres undefined)	none
NC(c1ccccc1)c1csc(NC(=O)Nc2ccc(OC(F)(F)F)cc2)n1 (centres undefined)	MPTP block 70 (no result: NR3A LBD binder) | Rh123 counter 78
COC(=O)CSc1nnc(-c2c[nH]c3ccccc23)o1	none
COC(=O)C1=C(NC(=O)c2ccccc2[N+](=O)[O-])CCS1	none
Clc1ccc(OCCOCCN2CCc3ccccc3C2)c(Cl)c1	MPTP block 100 | Rh123 counter inactive | MPTP abs DR inactive | MPTP cs DR 31
N#CC(C#N)=NNc1ccc(S(=O)(=O)N2CCCC2)cc1	MPTP block 99 | Rh123 counter 90
CC(C)N(CC#CCC(O)(c1ccccc1)C1CCCC1)CCO (centres undefined)	none
O=C(Cc1ccc(Cl)c(Cl)c1)NNC(=S)NCC1CCCO1 (centres undefined)	none
CCOC(=O)C1(Cc2cccc(OC)c2)CCN(Cc2ccon2)CC1	none
O=C(Nc1ccc2c(c1)C(=O)OC2)c1ccccc1Cl	none
COc1ccc(NC(=O)Cn2nnc(-c3ccccc3NS(=O)(=O)c3ccccc3)n2)cc1	MPTP block 77, NR3A LBD binder 17 | Rh123 counter 75
Cc1ccnc(NC(=O)CCC(=O)N(CC(=O)NC(C)(C)C)Cc2ccc3c(c2)OCO3)c1	none
COc1ccc(CNCC(O)COc2cccc3c2OC(C)(C)C3)cc1 (centres undefined)	MPTP block 75 | Rh123 counter 46
Cn1cccc1/C=N/NC(=O)c1sc2ccccc2c1Cl	none
Brc1ccc(CNc2ccc3ncccc3c2)cc1	MPTP block 92 | Rh123 counter 86
CC1C(=O)N(Cc2cccc(F)c2)c2ccccc2N1C(=O)c1ccccc1 (centres undefined)	none
CCN(CC#CCC(O)(c1ccccc1)C1CCCC1)C(C)C (centres undefined)	MPTP block 78 | Rh123 counter inactive | MPTP abs DR inactive | MPTP cs DR inactive
CCN1C(=C(C#N)C#N)C=Cc2cc(C)ccc21	none
CC(=O)Nc1cccc(NC(=O)c2ccc(Br)cc2)c1	none
COc1cc(/C=N/NC(=O)c2nnn(-c3nonc3N)c2C(C)C)ccc1OCc1ccc(F)cc1	MPTP block 62, NR3A LBD binder 31 | Rh123 counter 56
O=C(C[C@@H]1C[C@@H]2c3cc(NC(=O)C4CCC4)ccc3O[C@@H]2[C@@H](CO)O1)NCc1ccc(Cl)cc1	none (no result: NR3A LBD binder)
O=C(Nc1ccc(Cl)c(Cl)c1)N1CCCCCC1	none
C=CC[n+]1c(/C=C2\C=Cc3cc(C)ccc3N2CC)ccc2ccccc21	MPTP block 112 | Rh123 counter 78
O=C(CNC(=O)c1ccc(Br)o1)OCc1ccc(Br)cc1	none
